Results on 18 compounds are retold here after ChEMBL document CHEMBL3596100, “The synthesis and biological activity of novel anthracenone-pyranones and anthracenone-furans” (Bioorg Med Chem, 2015).

Activity calls are given as the source filed them. The calls are words filed in the database; no cut-off is given here.

For one test, the system named is HT-29. As to the kind of experiment: Growth inhibition of human HT-29 cells after 72 hrs by MTT assay. It is filed as functional. To be noted: for GI50: HT-29, 72 h. In short, it runs like this: (§1)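 Cells kept in DMEM with 10% FBS, glutamine, penicillin/streptomycin at 37 °C, 5% CO2; plated in duplicate at 2500–4000 cells/well, dosed 24 h later during log growth. After 72 h drug exposure, MTT read at 540 nm. […] Assays in triplicate, standard error reported.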

In another test the test system is U-87MG ATCC. In words: (§2) Growth inhibition of human U87 cells after 72 hrs by MTT assay. Type of test: functional. In short, it runs like this: as §1
(Tetrazolium dyes change colour on reduction, which living cells bring about.)

A further test deals with MCF7. As to the kind of experiment: Growth inhibition of human MCF7 cells after 72 hrs by MTT assay. It is filed as functional. The settings on record: for GI50: MCF7, 72 h. Summed up: as §1
The next test concerns A2780. In words: Growth inhibition of human A2780 cells after 72 hrs by MTT assay. It is filed as functional. To be noted: for GI50: A2780, 72 h. In short, it runs like this:
as §1

The subject of a further test is NCI-H460. In words: (§3) Growth inhibition of human H460 cells after 72 hrs by MTT assay. Type of test: functional. Summed up: as §1
In a further test the test system is A-431. In words: Growth inhibition of human A431 cells after 72 hrs by MTT assay. To be noted: for GI50: A-431, 72 h. Type of test: functional. In short, it runs like this:
as §1

The next test relates to DU-145. In words: Growth inhibition of human DU145 cells after 72 hrs by MTT assay. Type of test: functional. The settings on record: for GI50: DU-145, 72 h. Summed up: as §1
Another test deals with BE(2)-C. As to the kind of experiment: (§4) Growth inhibition of human BE(2)-C cells after 72 hrs by MTT assay. Type of test: functional. In short, it runs like this:
as §1

In the next test the test system is SJ-G2. In words: (§5) Growth inhibition of human SJ-G2 cells after 72 hrs by MTT assay. Type of test: functional. Summed up: as §1
The test system of another test is MIA. As to the kind of experiment: (§6) Growth inhibition of human MIA cells after 72 hrs by MTT assay. Type of test: functional. In short, it runs like this:
as §1

The next test has as its system SMA. In words: (§7) Growth inhibition of mouse SMA cells after 72 hrs by MTT assay. It is filed as functional. Summed up: as §1
Test [1] can be described thus: as §2. To be noted: U-87 MG. Type of test: functional, U-87MG ATCC. Summed up: as §1
Test [2] in a line: as §3. It is filed as functional. To be noted: NCI-H460, 72 h. In short, it runs like this: as §1
The nature of test [3]: as §4. Type of test: functional. Summed up: as §1
Test [4] in a line: as §5. Type of test: functional. The settings on record: SJ-G2, 72 h. Summed up:
as §1

Test [5] can be described thus: as §6. Type of test: functional. In short, it runs like this: as §1
A short description of test [6]: as §7. Type of test: functional. Summed up: as §1

As for `CCCCCCc1cc2c(C)cc3c(c2oc1=O)C(=O)c1c(O)cccc1C3=O`, the “growth inhibition (GI)” value in the test on HT-29, in the test on U-87MG ATCC, in the test with MCF7, in the test with A2780, in the test with NCI-H460 and in the test on A-431 was “Active” in each case. For the same compound, the “growth inhibition (GI)” value with DU-145, with BE(2)-C, in the test with SJ-G2, in the test on MIA and in the test with SMA was “Active” throughout.
As to `CCCCCCc1cc(=O)c2c(C)cc3c(c2o1)C(=O)c1c(O)cccc1C3=O`, the “growth inhibition (GI)” value with HT-29, in the test with U-87MG ATCC, in the test with MCF7, in the test with A2780, in the test with NCI-H460 and in the test with A-431 was “Active” each time. For the same compound, the “growth inhibition (GI)” value with DU-145, in the test with BE(2)-C, in the test on SJ-G2 and with MIA was “Active” throughout.
On to `Cc1cc2c(c3oc(-c4ccccc4)cc(=O)c13)C(=O)c1c(O)cccc1C2=O`, for which the “growth inhibition (GI)” value with HT-29, in the test with U-87MG ATCC, with MCF7, in the test with A2780, in the test with NCI-H460 and in the test on A-431 was “Active” throughout. In addition, the “growth inhibition (GI)” value with DU-145, with BE(2)-C, with MIA and in the test with SMA was “Active” each time.
As usually defined, the GI50 is the concentration that inhibits growth by half. With `Cc1cc2c(c3oc(=O)c(CCCC#N)cc13)C(=O)c1c(O)cccc1C2=O`, the GI50 with HT-29 was 14 µM; in test [1], 11 µM; in the test with MCF7, 12 µM; in the test on A2780, 10 µM; in [2] it was 9 µM; in the test on A-431 it was 12 µM. Moreover, the GI50 came out at 3.2 µM in the test on DU-145; 11 µM in test [3]; 22 µM in test [4]; 15 µM in [5]; 9.8 µM in test [6].
As for `Cc1cc2c(c3oc(CCCCl)cc13)C(=O)c1c(O)cccc1C2=O`, the GI50 with HT-29 is 1.9 µM; in test [1], 0.97 µM; in the test on MCF7, 0.66 µM; with A2780 it was 0.45 µM; in test [2] it was 1.9 µM; in the test on A-431, 0.59 µM. Besides, the concentration for 50% growth inhibition (GI50) in the test with DU-145 came out at 0.44 µM; in test [3], 0.38 µM; in test [4], 37 µM; in test [5] it was 0.55 µM; in test [6], 0.69 µM.
For `CCCCCCc1cc2c(C)cc3c(c2oc1=O)C(=O)c1c(OC(C)C)cccc1C3=O`, the “growth inhibition (GI)” value in the test with HT-29, in the test on U-87MG ATCC, in the test on MCF7, in the test with A2780, in the test with NCI-H460 and in the test with A-431 was “Active” throughout. The “growth inhibition (GI)” value in the test on DU-145, with BE(2)-C, with SJ-G2 and with MIA was “Active” throughout.
Take `CCCc1cc(=O)c2c(C)cc3c(c2o1)C(=O)c1c(OC)cccc1C3=O`: the GI50 in the test with HT-29 was found to be 5.5 µM; in test [1], 6.4 µM; with MCF7, 6.4 µM; with A2780 it was 6.4 µM; in test [2], 5.3 µM; in the test with A-431, 6.6 µM. The GI50 is 5.3 µM in the test on DU-145; 6.1 µM in [3]; 5.3 µM in test [4]; 7.1 µM in test [5]; 6 µM in test [6].
For the compound `Cc1cc2c(c3oc(=O)c(CCCCl)cc13)C(=O)c1c(OC(C)C)cccc1C2=O`, the GI50 is 15 µM in the test on HT-29; 16 µM in test [1]; 19 µM in the test on MCF7; 21 µM in the test on A2780; 19 µM in test [2]; 17 µM in the test with A-431. Further, the 50% growth inhibitory concentration (GI50) was determined as 20 µM in the test with DU-145; 33 µM in test [3]; 15 µM in test [4]; 20 µM in test [5]; 19 µM in test [6].
Consider `Cc1cc2c(c3oc(-c4ccccc4)cc13)C(=O)c1c(OC(C)C)cccc1C2=O`, for which the “growth inhibition (GI)” value in the test with HT-29, in the test on U-87MG ATCC, in the test with MCF7, with A2780, in the test on NCI-H460 and with A-431 was “Active” throughout. Besides, the “growth inhibition (GI)” value with BE(2)-C, in the test with MIA and with SMA was “Active” throughout.
Consider `Cc1cc2c(c3oc(-c4ccccc4)cc13)C(=O)c1c(O)cccc1C2=O`, for which the “growth inhibition (GI)” value with HT-29, with U-87MG ATCC, with MCF7, in the test on A2780, in the test with NCI-H460 and in the test with A-431 was “Active” throughout. In addition, the “growth inhibition (GI)” value with BE(2)-C, in the test on MIA and in the test on SMA was “Active” in each case.
In the case of `CCc1cc(=O)c2c(C)cc3c(c2o1)C(=O)c1c(OC(C)C)cccc1C3=O`, the GI50 turned out to be 4.8 µM in the test with HT-29; 8.7 µM in test [1]; 4.3 µM with MCF7; 5.8 µM in the test with A2780; 6.9 µM in [2]; 5.7 µM in the test with A-431. Besides, the concentration for 50% growth inhibition (GI50) in the test on DU-145 is 1.9 µM; in [3], 2.2 µM; in [4], 16 µM; in [5], 3.4 µM; in [6] it was 3.9 µM.
Take `Cc1cc2c(c3oc(CCCCl)cc13)C(=O)c1c(OC(C)C)cccc1C2=O`: the 50% growth inhibitory concentration (GI50) with HT-29 amounted to 18 µM; in [1], 18 µM; in the test with MCF7, 13 µM; with A2780, 11 µM; in test [2] it was 27 µM; in the test on A-431, 23 µM. In addition, the concentration for 50% growth inhibition (GI50) stood at 25 µM with DU-145; 43 µM in test [3]; 25 µM in test [4]; 34 µM in test [5]; 22 µM in test [6].
As to `CCCc1cc(=O)c2c(C)cc3c(c2o1)C(=O)c1c(O)cccc1C3=O`, the GI50 in the test with HT-29 stood at 3.2 µM; in test [1], 2.8 µM; with MCF7, 1.8 µM; in the test with A2780, 2.4 µM; in [2] it was 1.4 µM; in the test with A-431 it was 1.6 µM. Moreover, the GI50 with DU-145 came out at 1.2 µM; in test [3], 1.8 µM; in test [4], 1.7 µM; in test [5], 1.7 µM; in test [6], 1.5 µM.
For `Cc1cc2c(c3oc(C(=O)c4ccccc4)cc13)C(=O)c1c(O)cccc1C2=O`, the “growth inhibition (GI)” value with HT-29, with U-87MG ATCC, in the test with MCF7, with A2780, with NCI-H460 and in the test with A-431 was “Active” throughout. Further, the “growth inhibition (GI)” value in the test with BE(2)-C, with MIA and in the test with SMA was “Active” throughout.
Consider `CCCCCC(=O)c1cc2c(C)cc3c(c2o1)C(=O)c1c(OC(C)C)cccc1C3=O`, for which the GI50 was 0.88 µM in the test with HT-29; 4.2 µM in test [1]; 2 µM with MCF7; 2.3 µM in the test with A2780; 6.8 µM in test [2]; 1.4 µM in the test with A-431. The GI50 in the test with DU-145 worked out at 0.85 µM; in test [3] it was 0.75 µM; in test [4] it was 4.2 µM; in test [5], 1.1 µM; in test [6], 1.8 µM.
With `Cc1cc2c(c3oc(C(=O)c4ccccc4)cc13)C(=O)c1c(OC(C)C)cccc1C2=O`, the GI50 came out at 1.4 µM in the test with HT-29; 2.3 µM in [1]; 1.1 µM with MCF7; 2.1 µM in the test with A2780; 2.9 µM in [2]; 1.77 µM in the test with A-431. The GI50 in the test on DU-145 was 0.95 µM; in test [3], 0.83 µM; in [4], 36 µM; in test [5], 1.7 µM; in test [6], 2.2 µM.
For `CCCCCCc1cc2c(C)cc3c(c2o1)C(=O)c1c(O)cccc1C3=O`, the concentration for 50% growth inhibition (GI50) with HT-29 came to 17 µM; in test [1], 25 µM; in the test with MCF7, 15 µM; in the test with A2780 it was 12 µM; in test [2] it was 17 µM; in the test with A-431, 18 µM. The concentration for 50% growth inhibition (GI50) was determined as 25 µM with DU-145; 21 µM in [3]; 32 µM in test [4]; 13 µM in [5]; 9.3 µM in test [6].
On to `CCCCc1cc(=O)oc2c3c(cc(C)c12)C(=O)c1cccc(OC(C)C)c1C3=O`, for which the 50% growth inhibitory concentration (GI50) in the test on HT-29 was 18 µM; in test [1], 14 µM; in the test on MCF7, 15 µM; in the test with A2780, 9.5 µM; in test [2], 19 µM; in the test with A-431, 20 µM. Also, the concentration for 50% growth inhibition (GI50) in the test with DU-145 was 11 µM; in test [3], 13 µM; in test [4], 13 µM; in test [5], 13 µM; in test [6], 12 µM.
